M5 PAM – human M5 muscarinic receptor positive allosteric modulators, primary screen, CHO-K1 cells, Fluo-8 calcium fluorescence; Muscarinic acetylcholine receptor M5 (Homo sapiens), P08912; CHO-K1 hM5, ACh EC20 PAM; 0% = ACh EC20, 100% = ACh EC100; activation, % at 3 µM; 360,000 tested, 0.3% active; AID 624038, 2012;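 active means activation above the run cutoff, the mean activation of all test compounds plus 3 SD, cut at about 18% in these data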
Target sequence (P08912 whole entry, looked up): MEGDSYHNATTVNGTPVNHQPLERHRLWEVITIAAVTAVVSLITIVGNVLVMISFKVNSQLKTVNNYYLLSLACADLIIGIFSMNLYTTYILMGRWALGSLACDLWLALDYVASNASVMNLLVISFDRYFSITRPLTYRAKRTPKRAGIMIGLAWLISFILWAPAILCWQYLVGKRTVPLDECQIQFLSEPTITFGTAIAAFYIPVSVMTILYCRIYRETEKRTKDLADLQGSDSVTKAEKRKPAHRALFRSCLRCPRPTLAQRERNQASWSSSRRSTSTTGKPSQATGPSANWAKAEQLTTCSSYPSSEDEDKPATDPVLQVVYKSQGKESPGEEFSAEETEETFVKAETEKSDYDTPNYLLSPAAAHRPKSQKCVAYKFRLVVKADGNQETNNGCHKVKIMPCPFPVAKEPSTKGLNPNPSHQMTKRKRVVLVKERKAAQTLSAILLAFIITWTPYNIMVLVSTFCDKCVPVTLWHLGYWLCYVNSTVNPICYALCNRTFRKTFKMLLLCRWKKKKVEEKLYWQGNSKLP
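Assay system – human M5 receptor in CHO-K1 cells · Read-out – % activation, ACh-normalized · Technique – Fluo-8 calcium fluorescence · Dosing – single-point, 3 µM nominal · Incubation – Fluo-8 loading 80 min at 37 °C plus 30 min room temperature · Repeats – singlicate, one well per test compound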
CHRM4 antagonist – human M4 muscarinic receptor antagonists, primary screen, CHO cells, Fluo-8 calcium fluorescence; AID 624125, 2012; inhibition, % at 3 µM; CHO-hM4 cells, ACh EC80; 360,000 tested, 0.73% active; Muscarinic acetylcholine receptor M4 (Homo sapiens), P08173;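 active means inhibition above its plate's cutoff, the mean inhibition of sample wells plus 3 SD, cut at about 27% in these data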;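 further: 0% = acetylcholine EC80 with DMSO and 100% = DMSO without agonist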
CHRM4 agonist – human M4 muscarinic receptor agonists, primary screen, CHO-K1 cells, Fluo-8 calcium fluorescence | Muscarinic acetylcholine receptor M4 (Homo sapiens), P08173 | AID 624127, 2012 | CHO-K1 hM4/Gqi5; vehicle 0%, full acetylcholine response 100% | activation, % at 3 µM | 360,000 tested, 0.14% active;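 active means activation above the run mean over all test wells plus 3 SD, cut at about 32% in these data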;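 further: peak over basal fluorescence ratio per well then scaled between controls; 0% = DMSO wells and 100% = acetylcholine at EC100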
CHRM5 agonist – human M5 muscarinic receptor agonists, primary screen, CHO-K1 cells, Fluo-8 calcium fluorescence; Muscarinic acetylcholine receptor M5 (Homo sapiens), P08912; CHO-K1 hM5 cells; 0% DMSO wells, 100% maximal acetylcholine response; activation, % at 3 µM; 360,000 tested, 0.19% active;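 active means activation above the run's mean over test compounds plus 3 SD, cut at about 23% in these data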;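 further: signal is peak over basal fluorescence ratio across the kinetic read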
M4 PAM – human M4 muscarinic receptor positive allosteric modulators, primary screen, CHO-K1 cells, Fluo-8 calcium fluorescence; 360,000 tested, 0.4% active; activation, % at 3 µM; Muscarinic acetylcholine receptor M4 (Homo sapiens), P08173; CHO-K1 hM4/Gqi5, ACh EC20; 0% = ACh EC20, 100% = maximal ACh;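 active means activation above its plate's cutoff, the mean activation of sample wells plus 3 SD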
M5 antag – human M5 muscarinic receptor antagonists, primary screen, CHO cells, Fluo-8 calcium fluorescence | inhibition, % at 3 µM | Muscarinic acetylcholine receptor M5 (Homo sapiens), P08912 | AID 624040, 2012 | CHO-hM5 cells, ACh EC80 | 360,000 tested, 0.59% active;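 active means inhibition above a per-plate cutoff, the mean of that plate's test compounds plus 3 SD, cut at about 27% in these data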;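 further: 0% = acetylcholine EC80 with DMSO and 100% = DMSO without agonist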
An asterisk follows results filed as active. Compounds with a hit are over-represented: about 1.9% of the library has one in this group of screens.

SMILES | M5 PAM | CHRM4 antagonist | CHRM4 agonist | CHRM5 agonist | M4 PAM | M5 antag
CCN(CC)S(=O)(=O)c1cccc(NC(=O)COc2ccc(F)cc2Br)c1 | -15 | 1 | 13 | -2 | -20 | 16
CCOc1ccc(NS(=O)(=O)c2cc(OCC(N)=O)c(C)cc2Cl)cc1 | 7 | 4 | 2 | 4 | 27* | 6
COc1ccc(S(=O)(=O)N2CCC(N3CCN(Cc4ccccc4)CC3)CC2)cc1 | -15 | 46* | 1 | -11 | -19 | 45*
COc1ccc(S(=O)(=O)N(C)CC(=O)Nc2ccccc2OC)cc1 | 0 | 34* | 2 | -2 | 1 | 1
C[C@@H]1C=C(C(=O)NC2CC2)O[C@H](OCc2ccc(CO)cc2)C1 | 1 | 3 | -1 | 1 | 3 | 9
O=C(Nc1c(-c2ccc(Cl)cc2)[nH][nH]c1=O)c1ccccc1Cl | -2 | -8 | 5 | 4 | 6 | 0
CC1=CC(C)C(C[N+]2(C)CCCCC2)C(C)C1 (stereo unspecified) | -16 | 8 | 1 | -10 | -5 | 2
O=C(Nc1cccc(C(F)(F)F)c1)C(=O)N1CCCCC1 | 20* | 5 | 0 | 1 | 8 | -7
Cc1c(C(=O)NCc2ccc([N+](=O)[O-])cc2)sc(=O)n1Cc1ccc(-c2ccccc2)cc1 | 0 | -2 | 2 | 5 | 7 | -5
CC(=O)Nc1ccc(N(C(=O)c2ccco2)C(C(=O)NC2CCCC2)c2ccncc2)cc1 (stereo unspecified) | -4 | 3 | -1 | -2 | -1 | 14
Cc1ccnc2nc(C(=O)Nc3nccs3)nn12 | -3 | -5 | 2 | -3 | 13 | -2
CSc1ccc(C=NNc2ccc(S(=O)(=O)Nc3ccccc3C(=O)O)cc2[N+](=O)[O-])cc1 | 3 | 1 | 0 | 3 | 0 | 7
COc1ccc(-c2ccc(C(=O)Nc3cccc(NS(C)(=O)=O)c3)c3occc23)c(C)c1 | -15 | 31* | 7 | -1 | -8 | 15
CCC1Nc2ncnc(N3CCOCC3)c2N(Cc2ccc(Cl)cc2)C1=O (stereo unspecified) | -3 | 9 | 2 | -2 | 24* | 14
COc1ccc(C(=O)NCCCN2CCCC2=O)cc1S(=O)(=O)N1CCOCC1 | -2 | -14 | 1 | 0 | 6 | 9
COc1cc(C(=O)OCC(=O)Nc2ccc3c(c2)OC(F)(F)O3)ccc1OCc1c(C)noc1C | 32* | 6 | 1 | -4 | 7 | -3
CC1CN(C)C(C)c2c1oc1ccc(N)cc21 (stereo unspecified) | 20* | -10 | 1 | -1 | 5 | -3
CCC1(c2ccc(F)cc2)NC(=O)N(CC(=O)c2cc(C)n(C3CC3)c2C)C1=O (stereo unspecified) | -2 | -2 | 12 | 25* | 9 | 10
COCC(=O)N(Cc1cc2ccc(C)cc2[nH]c1=O)c1cccc(C)c1 | 1 | -4 | 0 | 1 | -5 | -8
N#CCC(=O)Nc1ccc(C(=O)NNC(=S)NC2CC2)cc1 | 10 | -8 | 2 | -3 | 25* | -18
Nc1nnn(CC(=O)N/N=C/c2cccc3ccccc23)n1 | 18* | 5 | 1 | 9 | 3 | 24
COc1ccc(-c2csc(NC(=O)CN3C(=O)NC4(CCCC4)C3=O)n2)cc1OC | -4 | -4 | 3 | 5 | -6 | 6
CCCCOc1ccc(Cc2c(O)nc(SC)[nH]c2=O)cc1 | 51* | 18 | 5 | 7 | 18* | 30*
Cc1c(C(=O)NCc2ccc(C(F)(F)F)cc2)sc(=O)n1Cc1cccc(F)c1 | -6 | 30* | 54* | 50* | -5 | 32*
Cc1ccc(C(C)C)c(OCC(=O)OCC(=O)NC2CCS(=O)(=O)C2)c1 (stereo unspecified) | 0 | -11 | 1 | -3 | 16 | 5
SMILES | M5 PAM | CHRM4 antagonist | CHRM4 agonist | CHRM5 agonist | M4 PAM | M5 antag
COc1ccc(C(=O)OCC(=O)Nc2c(C)n(C)n(-c3ccccc3)c2=O)cc1OC | -3 | 1 | 0 | 1 | -1 | 0
CCN(CC)c1ccc2nc3ccccc3[n+](CC)c2c1 | 6 | 27* | 0 | -22 | -14 | -5
CC(=O)Nc1cc(S(=O)(=O)C(F)(F)F)ccc1Cl | 19* | -2 | 0 | -2 | 1 | -10
COc1ccc(CNC(=O)COC(=O)[C@H](Cc2c[nH]c3ccccc23)NC(=O)c2cccs2)cc1 | -14 | 31* | 12 | 0 | -23 | 11
Cc1ccc(OCc2nc(-c3ccc(-n4cccc4)cc3)no2)cc1C | -2 | -12 | -1 | 0 | 3 | 9
Cc1ccc(N2N=C(C(=O)O)CCC2=O)cc1Cl | -8 | -3 | 0 | -1 | 4 | 16
COc1cc(NC(=O)c2cc3nc(C)cc(C)n3n2)c(OC)cc1Cl | 7 | 2 | 1 | -4 | 28* | -10
COc1ccccc1N=NNc1ccccc1OC | -7 | -6 | 0 | -2 | 4 | 11
CCOC(=O)CC1CCCCN1C(=O)c1cc(COc2cccc3cnccc23)on1 (stereo unspecified) | -15 | 55* | 32* | 10 | -13 | 40*
O=C1/C(=C/c2ccc(N3CCOCC3)o2)SC(=Nc2ccccc2)N1CCc1c[nH]c2ccccc12 | 2 | 42* | 6 | 12 | -20 | 13
Cc1ccc(NC(=O)C2CC(Cl)=CCC2C(=O)O)c([N+](=O)[O-])c1 (stereo unspecified) | -3 | 1 | 1 | -1 | 4 | -1
C[C@@H]1CN([C@H](C)CO)C(=O)c2cc(NC(=O)Nc3ccc(C(F)(F)F)cc3)ccc2O[C@H]1CN(C)S(=O)(=O)c1cccs1 | 2 | -1 | 1 | 0 | 0 | 6
Cc1nn(-c2ccccc2)c(N)c1Sc1cccc([N+](=O)[O-])c1 | -11 | -11 | 7 | -5 | -11 | 7
CC1CCCCC1NS(=O)(=O)c1ccc2c(c1)CCC(=O)N2 (stereo unspecified) | -4 | 1 | 1 | 2 | 8 | 3

Source: PubChem
